The results in this text go back to ChEMBL document CHEMBL4130559, “Structure-Based Discovery of Thiosemicarbazone Metalloproteinase Inhibitors for Hemorrhage Treatment in Snakebites” (ACS Med Chem Lett, 2017).

Structures are written as SMILES.

The target in assay [1] is T1, Snake venom metalloproteinase neuwiedase (Bothrops pauloensis, UniProt Q9I9R4).
T1 sequence (Q9I9R4 whole entry): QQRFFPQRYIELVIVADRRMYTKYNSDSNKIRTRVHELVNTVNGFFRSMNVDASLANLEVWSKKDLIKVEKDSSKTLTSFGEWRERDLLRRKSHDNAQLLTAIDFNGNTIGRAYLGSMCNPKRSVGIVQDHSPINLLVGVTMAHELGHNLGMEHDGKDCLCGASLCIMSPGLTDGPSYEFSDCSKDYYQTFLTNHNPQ
Nature of the assay: Inhibition of Bothrops pauloensis MP1 assessed as reduction in azocaseinolytic activity after 30 mins. The gist of the method:
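Purified BpMP-I (7.5 μg per reaction) was preincubated with compound for 30 min at 37 °C. It was then added to azocasein (1 mg/mL) in 0.05 M Tris–HCl pH 7.8 with 0.15 M NaCl and incubated for 30 min at 37 °C. The reaction was stopped with 20% TCA, held 30 min at room temperature and centrifuged. Supernatant was read at A405. IC50 is the concentration giving 50% loss of azocaseinolytic activity.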

The subject of assay [2] is Snake venom. Briefly: Antihemorrhagic activity in Bothrops pauloensis crude venom injected Swiss mouse assessed as reduction in hemorrhagic halo at 1:1 venom to compound ratio administered via intradermal route. Format: functional. On the set-up: scale not given: the % may be the effect or the level left.
Assay [3] has as its system Snake venom. Briefly: Antihemorrhagic activity in Bothrops pauloensis crude venom injected Swiss mouse assessed as reduction in hemorrhagic halo at 1:20 venom to compound ratio administered via intradermal route. The class given is functional.
In assay [4] the test system is Snake venom. Nature of the assay: Antihemorrhagic activity in Bothrops pauloensis crude venom injected Swiss mouse assessed as reduction in hemorrhagic halo at 1:10 venom to compound ratio administered via intradermal route. The class given is functional. On the set-up: scale not given: the % may be the effect or the level left.
Assay [5] deals with Snake venom. Briefly: Antihemorrhagic activity in Bothrops pauloensis crude venom injected Swiss mouse assessed as reduction in hemorrhagic halo at 1:1 to 1:20 venom to compound ratio administered via intradermal route. Format: functional.
Assay [6] deals with Snake venom. Nature of the assay: Antihemorrhagic activity in Bothrops pauloensis crude venom injected Swiss mouse assessed as reduction in hemorrhagic halo at 1:10 venom to compound ratio administered via intradermal route 10 mins after venom injection. The class given is functional. On the set-up: scale not given: the % may be the effect or the level left. In short, it runs like this:
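Treatment protocol in Swiss male mice (n = 4, 18–22 g). B. pauloensis crude venom (16.3 μg, two minimum hemorrhagic doses) was injected intradermally in the dorsal region. Compound followed 10 min later by the same route at 1:10 venom/compound (w/w). At 150 min the mice were anesthetized and killed, and the skin halo was measured by caliper. Results are percent inhibition versus venom-only controls, mean ± SD.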

Assay [7] has as its system Snake venom. Nature of the assay: Antihemorrhagic activity in Bothrops pauloensis crude venom injected Swiss mouse assessed as reduction in hemorrhagic halo at 1:5 venom to compound ratio administered via intradermal route. Set-up: scale not given: the % may be the effect or the level left. Format: functional.

For `NC(=O)N/N=C/c1ccc(O)cc1`, the IC50 entry in assay [1] is recorded as “Not Active”.

`NC(=S)N/N=C/c1ccc(Cl)cc1`: the IC50 in assay [1] (read-out: IC50) amounted to 4.25 mM.

Regarding `NC(=S)N/N=C/c1ccc(Br)cc1`, in assay [1] (read-out: IC50), the IC50 amounted to 3.14 mM.

With `c1cnc2c(c1)ccc1cccnc12` [PHENANTHROLINE], in assay [1] (read-out: IC50), the IC50 was found to be 0.47 mM.

`COc1ccc(/C=N/NC(N)=S)cc1`: the half-inhibitory concentration (IC50) in assay [1] (read-out: IC50) was 3.01 mM.

Consider `COc1ccc(/C=N/NC(N)=S)cc1O`, for which, in assay [1] (read-out: IC50), the half-inhibitory concentration (IC50) was 3.41 mM.

As to `COc1ccc(/C(CCCC(=O)O)=N/NC(N)=S)cc1`, the Activity with Snake venom [2] is 41%; in the assay with Snake venom [4], 100%; in the assay with Snake venom [5] it was “Dose-dependent effect”; in the assay on Snake venom [6], 31%; in the assay on Snake venom [7] it was 84%. Further, the “inhibition (INH)” value with Snake venom [3] was 100%. In addition, the IC50 in assay [1] (read-out: IC50) is 0.00177 mM.

Turning to `NC(=O)N/N=C/c1cccc(O)c1`, the IC50 result in assay [1] is recorded as “Not Active”.

`NC(=O)N/N=C/c1ccc(C(=O)O)cc1`: the IC50 entry in assay [1] is “Not Active”.

`COc1ccc(/C=N/NC(N)=O)cc1`: in assay [1], the IC50 entry is “Not Active”.

For the compound `NC(=S)N/N=C/c1ccccc1` [PHENYLTHIOSEMICARBAZONE], the IC50 in assay [1] (read-out: IC50) is 4.22 mM.

For the compound `NC(=O)N/N=C/c1ccc(O)cc1O`, the IC50 result in assay [1] is reported as “Not Active”.

As to `COc1ccc(/C(CCC(=O)O)=N/NC(N)=S)cc1`, the “inhibition (INH)” value in the assay with Snake venom [3] was 43%. Also, the IC50 in assay [1] (read-out: IC50) amounted to 0.0791 mM.

Regarding `NC(=O)N/N=C/c1ccc(Cl)cc1`, the IC50 entry in assay [1] is on record as “Not Active”.

Usually IC50 stands for the point on the concentration scale where inhibition reaches its midpoint.
